pEC50, pKi: −log10 of the molar value. Active and inactive are the calls of the source. The calls are words filed in the database; no cut-off is given here.
How the values were obtained:
Mus musculus [1] = assay: Toxicity in iv dosed albino mouse measured after 1 hr; assay type: organism-based; details: in vivo
[2] = target: T1, Neuronal acetylcholine receptor; alpha4/beta2 (Homo sapiens, UniProt P17787+P43681); assay: Agonist activity at human alpha4beta2 nAChR by cell-based rubidium flux assay
T1 sequence (P17787 whole entry): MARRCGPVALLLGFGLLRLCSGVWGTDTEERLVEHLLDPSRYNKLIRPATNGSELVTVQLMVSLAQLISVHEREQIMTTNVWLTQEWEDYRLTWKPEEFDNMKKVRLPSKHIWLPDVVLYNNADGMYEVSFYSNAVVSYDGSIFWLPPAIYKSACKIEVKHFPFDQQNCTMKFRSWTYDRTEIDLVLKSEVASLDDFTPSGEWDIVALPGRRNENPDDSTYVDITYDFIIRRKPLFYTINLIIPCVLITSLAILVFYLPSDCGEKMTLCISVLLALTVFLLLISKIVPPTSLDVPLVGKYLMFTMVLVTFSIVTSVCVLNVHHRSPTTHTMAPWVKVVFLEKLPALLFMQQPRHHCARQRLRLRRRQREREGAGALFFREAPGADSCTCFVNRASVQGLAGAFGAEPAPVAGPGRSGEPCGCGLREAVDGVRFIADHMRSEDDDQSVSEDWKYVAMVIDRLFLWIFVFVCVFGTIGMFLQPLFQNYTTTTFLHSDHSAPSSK
T1 sequence (P43681 whole entry): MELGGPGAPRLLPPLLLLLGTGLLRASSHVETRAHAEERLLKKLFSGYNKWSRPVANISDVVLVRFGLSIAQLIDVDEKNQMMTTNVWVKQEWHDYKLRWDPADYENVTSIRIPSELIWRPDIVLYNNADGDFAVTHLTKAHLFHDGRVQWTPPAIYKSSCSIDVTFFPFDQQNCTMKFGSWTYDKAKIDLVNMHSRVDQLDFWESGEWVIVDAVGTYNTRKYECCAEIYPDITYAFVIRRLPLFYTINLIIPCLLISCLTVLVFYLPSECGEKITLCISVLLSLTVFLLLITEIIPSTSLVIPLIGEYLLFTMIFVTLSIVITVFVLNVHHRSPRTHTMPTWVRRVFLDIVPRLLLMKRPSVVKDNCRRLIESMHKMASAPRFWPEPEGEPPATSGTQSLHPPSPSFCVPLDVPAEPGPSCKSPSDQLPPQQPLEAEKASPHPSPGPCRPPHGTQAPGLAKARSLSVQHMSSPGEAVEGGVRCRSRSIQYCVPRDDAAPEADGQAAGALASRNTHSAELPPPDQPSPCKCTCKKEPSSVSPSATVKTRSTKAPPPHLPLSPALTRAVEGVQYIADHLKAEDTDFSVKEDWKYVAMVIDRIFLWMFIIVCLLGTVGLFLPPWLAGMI
In short: (§1)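 Stably transfected cells expressing rat α3β4 or human α4β2 nAChR were used near confluence. They were preloaded with 86Rb+, washed, stimulated with test agonist, and the medium was separated before lysis. Efflux was taken as medium counts over total counts. Results are the mean ± SEM of 3–4 independent experiments.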

Mus musculus [3] = assay: Toxicity in Swiss-Webster mouse assessed as hyperactivity at 50 ug/kg, iv; assay type: organism-based; details: in vivo, 0.05 mg/kg
In short: (§2)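 Weanling male White Swiss-Webster mice (15–20 g) were fasted for 12 h. Compound in physiological buffered saline was given intravenously via the tail vein. Mice were then returned to their pens for observation of signs.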

[4] = target: T2, Neuronal acetylcholine receptor; alpha3/beta4 (Rattus norvegicus, UniProt P04757+P12392); assay: Displacement of [3H]epibatidine from alpha3beta4 nAChR (unknown origin) expressed in HEK cell membranes after 4 hrs by liquid scintillation counting method
T2 sequence (P04757 whole entry): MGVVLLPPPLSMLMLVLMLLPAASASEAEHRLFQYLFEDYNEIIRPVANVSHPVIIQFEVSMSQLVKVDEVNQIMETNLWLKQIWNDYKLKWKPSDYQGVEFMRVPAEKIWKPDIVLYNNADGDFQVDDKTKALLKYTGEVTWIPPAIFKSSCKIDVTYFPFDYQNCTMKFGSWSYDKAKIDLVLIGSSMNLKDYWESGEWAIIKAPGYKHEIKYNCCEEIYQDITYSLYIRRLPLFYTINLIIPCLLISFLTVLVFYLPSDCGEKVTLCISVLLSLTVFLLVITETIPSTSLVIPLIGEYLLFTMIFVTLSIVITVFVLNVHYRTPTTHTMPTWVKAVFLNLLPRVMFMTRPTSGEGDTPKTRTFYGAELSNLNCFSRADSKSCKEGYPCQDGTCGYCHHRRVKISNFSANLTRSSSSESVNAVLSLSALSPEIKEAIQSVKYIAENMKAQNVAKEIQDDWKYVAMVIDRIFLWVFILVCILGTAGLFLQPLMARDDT
T2 sequence (P12392 whole entry): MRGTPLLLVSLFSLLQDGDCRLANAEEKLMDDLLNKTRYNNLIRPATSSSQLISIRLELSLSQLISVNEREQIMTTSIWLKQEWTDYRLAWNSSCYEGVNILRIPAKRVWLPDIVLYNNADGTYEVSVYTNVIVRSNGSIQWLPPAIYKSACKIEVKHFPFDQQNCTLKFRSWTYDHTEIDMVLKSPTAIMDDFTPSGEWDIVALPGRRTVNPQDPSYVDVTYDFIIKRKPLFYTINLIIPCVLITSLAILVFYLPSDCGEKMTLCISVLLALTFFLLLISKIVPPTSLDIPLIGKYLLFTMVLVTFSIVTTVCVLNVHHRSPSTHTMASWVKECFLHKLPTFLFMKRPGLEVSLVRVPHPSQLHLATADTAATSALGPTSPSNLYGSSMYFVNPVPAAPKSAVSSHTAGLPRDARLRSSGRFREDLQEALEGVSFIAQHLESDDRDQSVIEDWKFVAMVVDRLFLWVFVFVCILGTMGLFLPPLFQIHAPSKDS
In short: (§3)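 Incubation was 4 h at room temperature, followed by rapid filtration, washing and liquid scintillation counting. Nonspecific binding was defined with 300 μM nicotine. Values are the mean ± SEM of four measurements.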

[5] = target: Neuronal acetylcholine receptor; assay: Displacement of [3H]epibatidine from rat forebrain nAChR after 4 hrs by liquid scintillation counting method; in short: as §3
Mus musculus [6] = assay: Toxicity in Swiss-Webster mouse assessed as piloerection at 40 ug/kg, iv; assay type: organism-based; details: in vivo, 0.04 mg/kg; in short: as §2
Mus musculus [7] = assay: Toxicity in Swiss-Webster mouse assessed as piloerection at 50 ug/kg, iv; assay type: organism-based; details: in vivo, 0.05 mg/kg; in short: as §2
Mus musculus [8] = assay: Toxicity in Swiss-Webster mouse assessed as elevated respiration at 40 ug/kg, iv; assay type: organism-based; details: in vivo, 0.04 mg/kg; in short: as §2
[9] = target: T3, Neuronal acetylcholine receptor subunit alpha-7 (Rattus norvegicus, UniProt Q05941); assay: Agonist activity at rat alpha7 nAChR expressed in Xenopus oocytes at -60 mV holding potential by electrophysiology method; assay type: cell-based
T3 sequence (Q05941 whole entry, the tested form may be a part): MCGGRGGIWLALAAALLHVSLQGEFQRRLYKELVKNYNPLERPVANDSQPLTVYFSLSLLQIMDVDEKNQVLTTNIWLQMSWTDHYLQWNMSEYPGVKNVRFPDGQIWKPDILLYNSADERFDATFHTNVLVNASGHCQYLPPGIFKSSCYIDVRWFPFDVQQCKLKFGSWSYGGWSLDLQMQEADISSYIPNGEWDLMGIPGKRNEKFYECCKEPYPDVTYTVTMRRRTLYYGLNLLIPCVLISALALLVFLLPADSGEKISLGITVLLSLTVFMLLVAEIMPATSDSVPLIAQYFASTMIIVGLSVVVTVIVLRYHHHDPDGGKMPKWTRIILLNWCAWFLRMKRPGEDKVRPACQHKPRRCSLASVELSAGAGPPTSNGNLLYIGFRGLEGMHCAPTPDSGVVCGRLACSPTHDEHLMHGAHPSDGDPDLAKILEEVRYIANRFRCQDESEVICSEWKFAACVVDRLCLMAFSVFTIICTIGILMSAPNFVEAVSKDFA
In short: (§4)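 Defolliculated X. laevis oocytes were injected with about 50 nL of rat subunit mRNA at 1 μg/μL. For α3β2 and α4β2 the subunits were mixed 1:1. Recording was by two-electrode voltage clamp at −60 mV and about 24 °C, with perfusion in HEPES-buffered NaCl/KCl/CaCl2/MgCl2. Agonist was applied for 3–4 s every 4–5 min. Peak currents were normalised to 1 mM ACh (nAChR) or 10 μM mCPBG (5-HT3A) and fitted to the Hill equation.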

[10] = target: T4, Neuronal acetylcholine receptor; alpha4/beta2 (Rattus norvegicus) (UniProt P09483+P12390); assay: Agonist activity at rat alpha4beta2 expressed in Xenopus oocytes at -60 mV holding potential by electrophysiology method relative to acetylcholine; assay type: cell-based; in short: as §4
Mus musculus [11] = assay: Toxicity in Swiss-Webster mouse assessed as piloerection at 40 ug/kg, iv measured within 1 min; assay type: organism-based; details: in vivo, 0.04 mg/kg; in short: as §2
[12] = target: Neuronal acetylcholine receptor subunit alpha-7 (Rattus norvegicus) (UniProt Q05941); assay: Agonist activity at rat alpha7 nAChR expressed in Xenopus oocytes at -60 mV holding potential by electrophysiology method relative to acetylcholine; assay type: cell-based; in short: as §4
Sequence of Neuronal acetylcholine receptor subunit alpha-7 (Rattus norvegicus) (Q05941 whole entry): as the sequence (Q05941 whole entry, the tested form may be a part) above

Mus musculus [13] = assay: Toxicity in iv dosed Swiss-Webster mouse; assay type: organism-based; details: in vivo; in short: as §2
[14] = target: T1, Neuronal acetylcholine receptor; alpha4/beta2; assay: Agonist activity at human alpha4beta2 nAChR by cell-based rubidium flux assay relative to 100 uM nicotine; in short: as §1
[15] = target: T5, Neuronal acetylcholine receptor; alpha4/beta2 (Rattus norvegicus, UniProt P09483+P12390); assay: Agonist activity at rat alpha4beta2 expressed in Xenopus oocytes at -60 mV holding potential by electrophysiology method; assay type: cell-based; in short: as §4
T5 sequence (P09483 whole entry): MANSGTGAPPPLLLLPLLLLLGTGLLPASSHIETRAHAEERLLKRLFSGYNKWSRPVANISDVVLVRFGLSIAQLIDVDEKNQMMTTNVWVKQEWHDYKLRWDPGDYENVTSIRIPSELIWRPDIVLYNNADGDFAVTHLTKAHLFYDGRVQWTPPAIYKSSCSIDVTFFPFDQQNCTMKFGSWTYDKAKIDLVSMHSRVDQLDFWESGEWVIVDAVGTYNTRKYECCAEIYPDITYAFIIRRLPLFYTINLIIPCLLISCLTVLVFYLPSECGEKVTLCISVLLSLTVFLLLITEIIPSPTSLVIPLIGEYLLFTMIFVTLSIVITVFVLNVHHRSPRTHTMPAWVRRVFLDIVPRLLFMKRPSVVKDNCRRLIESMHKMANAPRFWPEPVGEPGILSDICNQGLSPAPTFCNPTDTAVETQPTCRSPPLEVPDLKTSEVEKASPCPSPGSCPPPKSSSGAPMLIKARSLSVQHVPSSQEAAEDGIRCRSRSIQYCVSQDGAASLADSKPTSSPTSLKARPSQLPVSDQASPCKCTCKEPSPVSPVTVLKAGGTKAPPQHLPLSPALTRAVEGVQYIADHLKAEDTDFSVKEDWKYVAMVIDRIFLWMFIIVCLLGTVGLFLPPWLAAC
T5 sequence (P12390 whole entry): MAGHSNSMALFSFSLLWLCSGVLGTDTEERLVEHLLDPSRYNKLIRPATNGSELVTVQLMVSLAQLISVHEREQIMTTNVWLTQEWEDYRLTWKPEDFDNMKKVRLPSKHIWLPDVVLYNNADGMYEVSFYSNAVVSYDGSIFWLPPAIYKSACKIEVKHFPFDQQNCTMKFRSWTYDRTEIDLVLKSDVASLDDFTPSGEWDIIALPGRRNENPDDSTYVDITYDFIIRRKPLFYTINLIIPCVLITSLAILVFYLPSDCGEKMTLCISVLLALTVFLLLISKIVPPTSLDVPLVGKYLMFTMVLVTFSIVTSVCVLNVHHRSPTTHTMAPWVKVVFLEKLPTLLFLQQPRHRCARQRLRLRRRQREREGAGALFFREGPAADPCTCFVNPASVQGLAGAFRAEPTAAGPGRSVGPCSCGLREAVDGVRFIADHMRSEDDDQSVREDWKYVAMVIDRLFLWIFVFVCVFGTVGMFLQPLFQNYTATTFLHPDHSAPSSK

Mus musculus [16] = assay: Toxicity in Swiss-Webster mouse assessed as death at 50 ug/kg, iv measured within 30 secs; assay type: organism-based; details: in vivo, 0.05 mg/kg, 0.5 min; in short: as §2
[17] = target: Neuronal acetylcholine receptor; alpha3/beta4 (Rattus norvegicus) (UniProt P04757+P12392); assay: Agonist activity at rat alpha3beta4 nAChR by cell-based rubidium flux assay relative to 100 uM nicotine
In short: as §1, with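 “counts. […]” for “counts.”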

Mus musculus [18] = assay: Toxicity in Swiss-Webster mouse assessed as elevated respiration at 50 ug/kg, iv; assay type: organism-based; details: in vivo, 0.05 mg/kg; in short: as §2
Mus musculus [19] = assay: Toxicity in Swiss-Webster mouse assessed as tonic-clonic seizures at 50 ug/kg, iv measured within 30 secs; assay type: organism-based; details: in vivo, 0.05 mg/kg, 0.5 min; in short: as §2
[20] = target: T5, Neuronal acetylcholine receptor; alpha4/beta2; assay: Displacement of [3H]epibatidine from alpha4beta2 nAChR (unknown origin) expressed in HEK cell membranes after 4 hrs by liquid scintillation counting method; in short: as §3
Homo sapiens [21] = species: Homo sapiens; assay: Selectivity ratio of EC50 for agonist activity at rat alpha3beta4 nAChR (unknown origin) to EC50 for agonist activity at alpha4beta2 nAChR (unknown origin)
Homo sapiens [22] = species: Homo sapiens; assay: Selectivity ratio of Ki for displacement of [3H]epibatidine from alpha3beta4 nAChR (unknown origin) expressed in HEK cell membranes to Ki for displacement of [3H]epibatidine from alpha4beta2 nAChR (unknown origin) expressed in HEK cell membranes
Mus musculus [23] = assay: Toxicity in Swiss-Webster mouse assessed as elevated respiration at 40 ug/kg, iv measured within 1 min; assay type: organism-based; details: in vivo, 0.04 mg/kg; in short: as §2
[24] = target: T2, Neuronal acetylcholine receptor; alpha3/beta4; assay: Agonist activity at rat alpha3beta4 nAChR by cell-based rubidium flux assay; in short: as §1
[25] = target: T3, Neuronal acetylcholine receptor subunit alpha-7; assay: Displacement of [3H]epibatidine from alpha7 nAChR (unknown origin) expressed in HEK cell membranes after 4 hrs by liquid scintillation counting method; in short: as §3
[26] = target: T4, Neuronal acetylcholine receptor; alpha4/beta2 (Rattus norvegicus); assay: Agonist activity at rat alpha4beta2 expressed in Xenopus oocytes at 10 nM at -60 mV holding potential in presence of dihydro-beta-erythroidine by electrophysiology method; assay type: cell-based
[27] = target: Neuronal acetylcholine receptor subunit alpha-7 (Rattus norvegicus) (UniProt Q05941); assay: Agonist activity at rat alpha7 nAChR expressed in Xenopus oocytes at 10 uM at -60 mV holding potential by electrophysiology method in presence of methyllycaconitine; assay type: cell-based
[28] = target: T6, 5-hydroxytryptamine receptor 3A (Rattus norvegicus) (UniProt P35563); assay: Agonist activity at rat 5HT3A expressed in Xenopus oocytes at -60 mV holding potential by electrophysiology method relative to metachlorophenylbiguanide; assay type: cell-based; in short: as §4
T6 sequence (whole entry): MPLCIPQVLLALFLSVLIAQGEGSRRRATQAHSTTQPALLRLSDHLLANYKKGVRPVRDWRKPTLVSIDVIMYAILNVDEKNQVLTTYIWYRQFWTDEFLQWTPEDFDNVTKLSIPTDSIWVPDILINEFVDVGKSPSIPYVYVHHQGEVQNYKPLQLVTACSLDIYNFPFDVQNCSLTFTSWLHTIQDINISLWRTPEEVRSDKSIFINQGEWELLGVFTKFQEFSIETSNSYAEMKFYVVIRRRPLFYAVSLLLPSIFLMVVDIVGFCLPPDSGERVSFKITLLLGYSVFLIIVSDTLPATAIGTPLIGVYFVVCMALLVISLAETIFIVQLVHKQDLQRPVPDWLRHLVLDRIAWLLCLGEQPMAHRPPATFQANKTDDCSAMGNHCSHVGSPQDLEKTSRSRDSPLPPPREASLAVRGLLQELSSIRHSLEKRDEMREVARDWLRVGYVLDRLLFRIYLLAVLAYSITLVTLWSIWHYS

[29] = target: Neuronal acetylcholine receptor; alpha3/beta2 (Rattus norvegicus, UniProt P04757+P12390); assay: Agonist activity at rat alpha3beta2 expressed in Xenopus oocytes at -60 mV holding potential by electrophysiology method; assay type: cell-based; in short: as §4
Sequence of Neuronal acetylcholine receptor; alpha3/beta2 (P04757 whole entry): as the sequence (P04757 whole entry) above
Sequence of Neuronal acetylcholine receptor; alpha3/beta2 (P12390 whole entry): as the sequence (P12390 whole entry) above

[30] = target: T7, Neuronal acetylcholine receptor; alpha3/beta2 (Rattus norvegicus) (UniProt P04757+P12390); assay: Agonist activity at rat alpha3beta2 expressed in Xenopus oocytes at -60 mV holding potential by electrophysiology method relative to acetylcholine; assay type: cell-based; in short: as §4
[31] = target: T7, Neuronal acetylcholine receptor; alpha3/beta2 (Rattus norvegicus); assay: Agonist activity at rat alpha3beta2 expressed in Xenopus oocytes at 10 nM at -60 mV holding potential in presence of dihydro-beta-erythroidine by electrophysiology method; assay type: cell-based
[32] = target: T6, 5-hydroxytryptamine receptor 3A (Rattus norvegicus); assay: Agonist activity at rat 5HT3A expressed in Xenopus oocytes at 100 uM at -60 mV holding potential in presence of tropisetron by electrophysiology method; assay type: cell-based
In short: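 Oocytes expressing rat 5-HT3A were held at −60 mV under two-electrode voltage clamp. Tropisetron (30 nM) was pre-applied for 2 min before 100 μM agonist was applied, with n=4.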

[33] = target: T8, 5-hydroxytryptamine receptor 3A (Rattus norvegicus, UniProt P35563); assay: Agonist activity at rat 5HT3A expressed in Xenopus oocytes at -60 mV holding potential by electrophysiology method; assay type: cell-based; in short: as §4
T8 sequence (P35563 whole entry): T6 sequence (whole entry)

Rattus norvegicus = species: Rattus norvegicus; assay: Selectivity ratio of EC50 for rat alpha7 nAChR expressed in Xenopus oocytes to EC50 rat alpha4beta2 expressed in Xenopus oocytes; assay type: cell-based
Mus musculus [34] = assay: Toxicity in Swiss-Webster mouse assessed as hyperactivity at 10 mg/kg, iv; assay type: organism-based; details: in vivo; in short: as §2
Mus musculus [35] = assay: Toxicity in Swiss-Webster mouse assessed as piloerection at 10 mg/kg, iv; assay type: organism-based; details: in vivo; in short: as §2
Mus musculus [36] = assay: Toxicity in Swiss-Webster mouse assessed as elevated respiration at 10 mg/kg, iv; assay type: organism-based; details: in vivo; in short: as §2

| SMILES | LD50 (Mus musculus [1]) | pEC50 [2] | pKi [4] | pKi [5] | pEC50 [9] | Imax [10] | Imax [12] | LD50 (Mus musculus [13]) | Emax [14] | pEC50 [15] | Emax [17] | pKi [20] | Ratio EC50 (Homo sapiens [21]) | Ratio Ki (Homo sapiens [22]) | pEC50 [24] | pKi [25] | also measured |
| --- | --- | --- | --- | --- | --- | --- | --- | --- | --- | --- | --- | --- | --- | --- | --- | --- | --- |
| CN1CCC[C@H]1c1ccccc1 | 0.3 mg/kg | 5.68 | – | – | – | – | – | – | – | – | – | – | – | – | – | – | – |
| Clc1ccc2c(n1)O[C@]13CC[C@H]1NC[C@H]23 | – | 6.70 | 8.04 | 9.06 | 5.40 | 0.37% | 1.1% | 0.072 mg/kg | 45% | 8.82 | 91% | 9.57 | 2.9 | 34 | 6.24 | 8.36 | Activity (Mus musculus [3]): Toxic; Activity (Mus musculus [6]): Toxic; Activity (Mus musculus [7]): Toxic; Activity (Mus musculus [8]): Toxic; Activity (Mus musculus [11]): Non-Toxic; Activity (Mus musculus [16]): Toxic; Activity (Mus musculus [18]): Toxic; Activity (Mus musculus [19]): Toxic; Activity (Mus musculus [23]): Non-Toxic |
| Clc1ccc2c(n1)OC13CCC1NCC23 (racemic) | – | 6.70 | 7.96 | 8.96 | 5.00 | 0.32% | 1.08% | 0.27 mg/kg | 42% | 8.51 | 91% | 9.46 | 3.7 | 31 | 6.12 | 8.27 | Activity [26]: inactive; Activity [27]: inactive; Imax [28]: 0.79%; pEC50 [29]: 4.72; Imax [30]: 0.25%; Activity [31]: inactive; Activity [32]: inactive; pEC50 [33]: 4.54; Ratio EC50 (Rattus norvegicus): 3200 |
| Clc1ccc(C2CC3CCC2N3)cn1 (racemic) [EPIBATIDINE] | – | – | – | – | – | – | – | 0.0015 mg/kg | 135% | – | 114% | – | – | – | – | – | – |
| O=c1cccc2n1C[C@@H]1CNC[C@H]2C1 [CYTISINICLINE] | 1.73 mg/kg | – | – | – | – | – | – | – | – | – | – | – | – | – | – | – | – |
| Clc1ccc2c(n1)O[C@@]13CC[C@@H]1NC[C@@H]23 [PHANTASMIDINE] | – | 4.25 | 6.41 | 7.54 | 4.68 | 0.43% | 1.02% | > 10 mg/kg | 110% | 7.35 | 53% | 7.92 | 0.49 | 33 | 4.57 | 6.89 | Activity (Mus musculus [34]): Toxic; Activity (Mus musculus [35]): Toxic; Activity (Mus musculus [36]): Toxic |

Reference: ChEMBL document CHEMBL4251743, “Absolute Configuration and Pharmacology of the Poison Frog Alkaloid Phantasmidine” (J Nat Prod, 2018)
